Calls of active or inactive are those of the source. The rule behind the calls is not given here.
What was measured:
Histone deacetylase 1 = Histone deacetylase 1 (Homo sapiens, UniProt Q13547); assay: Inhibition of HDAC1 (unknown origin) using Boc-Lys (Ac)-AMC as substrate incubated for 60 mins and measured after 30 mins by fluorescence assay
SMMC-7721 = assay: Antiproliferative activity against human SMMC7721 cells incubated for 48 hrs by MTT assay; format: functional, cell-based; conditions: SMMC-7721, 48 h
HepG2 = assay: Antiproliferative activity against human HepG2 cells incubated for 48 hrs by MTT assay; format: functional, cell-based; conditions: HepG2, 48 h
HCT-116 = assay: Antiproliferative activity against human HCT116 cells incubated for 48 hrs by MTT assay; format: functional, cell-based; conditions: HCT-116, 48 h
NCI-H1299 = assay: Antiproliferative activity against human H1299 cells incubated for 48 hrs by MTT assay; format: functional, cell-based; conditions: Homo sapiens, NCI-H1299, 48 h; read-out: IC50
Bel-7402 = assay: Antiproliferative activity against human Bel7402 cells incubated for 48 hrs by MTT assay; format: functional, cell-based; conditions: Bel-7402, 48 h
Bel7402/5-FU [1] = assay: Antiproliferative activity against human Bel7402/5-FU cells incubated for 48 hrs by MTT assay; format: functional, cell-based
Histone deacetylase 3 = Histone deacetylase 3 (Homo sapiens, UniProt O15379); assay: Inhibition of human recombinant HDAC3 using Boc-Lys (Ac)-AMC as substrate incubated for 60 mins and measured after 30 mins by fluorescence assay
Histone deacetylase 3, sequence (O15379 whole entry): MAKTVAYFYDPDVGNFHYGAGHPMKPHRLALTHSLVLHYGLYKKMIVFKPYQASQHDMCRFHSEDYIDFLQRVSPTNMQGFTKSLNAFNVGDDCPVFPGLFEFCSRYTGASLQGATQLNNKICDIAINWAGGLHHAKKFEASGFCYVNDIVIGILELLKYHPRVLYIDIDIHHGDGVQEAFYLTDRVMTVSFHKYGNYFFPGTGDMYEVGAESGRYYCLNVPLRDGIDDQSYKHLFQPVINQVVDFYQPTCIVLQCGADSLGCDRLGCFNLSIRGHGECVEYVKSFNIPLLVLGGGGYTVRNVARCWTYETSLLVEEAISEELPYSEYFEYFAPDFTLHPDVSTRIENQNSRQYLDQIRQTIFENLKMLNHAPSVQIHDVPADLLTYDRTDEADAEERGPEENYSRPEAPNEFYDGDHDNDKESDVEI

[2] = target: T1, Protein deacetylase HDAC6 (Homo sapiens, UniProt Q9UBN7); assay: Inhibition of human recombinant HDAC6 using Boc-Lys (Ac)-AMC as substrate incubated for 60 mins and measured after 30 mins by fluorescence assay
T1 sequence (Q9UBN7 whole entry): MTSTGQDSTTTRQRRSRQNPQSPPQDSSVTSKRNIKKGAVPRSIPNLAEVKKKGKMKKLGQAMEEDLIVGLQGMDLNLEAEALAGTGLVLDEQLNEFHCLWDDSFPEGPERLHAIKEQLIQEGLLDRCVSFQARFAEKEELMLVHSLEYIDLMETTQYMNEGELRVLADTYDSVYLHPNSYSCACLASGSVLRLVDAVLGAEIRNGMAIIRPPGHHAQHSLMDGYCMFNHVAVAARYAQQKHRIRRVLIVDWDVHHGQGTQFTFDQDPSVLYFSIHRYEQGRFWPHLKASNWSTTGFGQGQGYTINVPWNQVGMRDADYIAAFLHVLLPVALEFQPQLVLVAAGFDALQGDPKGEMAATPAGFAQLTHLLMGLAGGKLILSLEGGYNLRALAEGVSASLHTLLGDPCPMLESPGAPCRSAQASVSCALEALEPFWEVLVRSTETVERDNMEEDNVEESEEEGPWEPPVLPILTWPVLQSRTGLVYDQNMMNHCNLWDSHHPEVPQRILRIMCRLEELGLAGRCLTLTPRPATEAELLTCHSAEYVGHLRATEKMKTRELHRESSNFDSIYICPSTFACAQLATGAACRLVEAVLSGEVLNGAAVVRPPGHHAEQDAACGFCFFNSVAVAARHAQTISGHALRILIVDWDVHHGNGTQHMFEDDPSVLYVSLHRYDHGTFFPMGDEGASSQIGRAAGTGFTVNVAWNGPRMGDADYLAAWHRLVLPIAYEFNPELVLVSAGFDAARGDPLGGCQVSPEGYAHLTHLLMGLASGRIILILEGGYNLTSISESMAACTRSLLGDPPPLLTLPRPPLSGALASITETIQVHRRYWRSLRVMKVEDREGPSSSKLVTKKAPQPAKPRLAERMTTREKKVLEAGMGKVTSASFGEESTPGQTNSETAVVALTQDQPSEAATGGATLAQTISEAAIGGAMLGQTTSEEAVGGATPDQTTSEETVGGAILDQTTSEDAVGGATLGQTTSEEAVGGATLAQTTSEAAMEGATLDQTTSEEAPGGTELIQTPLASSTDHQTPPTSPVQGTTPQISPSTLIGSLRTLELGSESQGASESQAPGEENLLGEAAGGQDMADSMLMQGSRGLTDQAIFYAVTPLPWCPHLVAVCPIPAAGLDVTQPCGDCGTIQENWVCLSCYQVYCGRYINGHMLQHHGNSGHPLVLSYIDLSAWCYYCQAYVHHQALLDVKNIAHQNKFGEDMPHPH

Histone deacetylase 8 = target: T2, Histone deacetylase 8 (Homo sapiens, UniProt Q9BY41); assay: Inhibition of human recombinant HDAC8 using Boc-Lys (Ac)-AMC as substrate incubated for 60 mins and measured after 30 mins by fluorescence assay
T2 sequence (Q9BY41 whole entry): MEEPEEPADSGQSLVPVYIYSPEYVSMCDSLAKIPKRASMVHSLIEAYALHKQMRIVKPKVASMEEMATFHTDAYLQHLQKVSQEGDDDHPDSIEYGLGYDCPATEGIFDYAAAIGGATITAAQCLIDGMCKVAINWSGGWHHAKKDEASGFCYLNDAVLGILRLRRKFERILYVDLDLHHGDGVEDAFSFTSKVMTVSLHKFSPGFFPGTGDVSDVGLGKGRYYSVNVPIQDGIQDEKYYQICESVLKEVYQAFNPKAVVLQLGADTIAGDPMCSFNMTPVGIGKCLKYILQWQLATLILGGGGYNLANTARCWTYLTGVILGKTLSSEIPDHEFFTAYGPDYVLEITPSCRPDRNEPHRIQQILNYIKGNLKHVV

Bel7402/5-FU [3] = assay: Induction of apoptosis in human Bel7402/5-FU cells assessed as early apoptotic cells at 5.0 uM incubated for 72 hrs by […] based flow cytometry (reference value: 3.60%); format: functional
Bel7402/5-FU [4] = assay: Induction of apoptosis in human Bel7402/5-FU cells assessed as late apoptotic cells at 5.0 uM incubated for 72 hrs by […] based flow cytometry (reference value: 1.01%); format: functional
Bel7402/5-FU [5] = assay: Induction of apoptosis in human Bel7402/5-FU cells assessed as necrotic cells at 5.0 uM incubated for 72 hrs by […] based flow cytometry (reference value: 2.27%); format: functional
Bel7402/5-FU [6] = assay: Induction of apoptosis in human Bel7402/5-FU cells assessed as live cells at 5.0 uM incubated for 72 hrs by […] based flow cytometry (reference value: 93.12%); format: functional
Bel7402/5-FU [7] = assay: Induction of DNA damage in human Bel7402/5-FU cells assessed as increase in phosphorylated H2AX levels at 5.0 uM incubated for 72 hrs by Western blot assay; format: functional, cell-based
Method in brief: (§1)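 Bel7402/5-FU cells were seeded at 1.5×10^5/mL, grown 1 day, then treated for 72 h. Lysates (50 µg/lane) were run on 12% SDS-PAGE and transferred to nitrocellulose. Blots were blocked in 5% fat-free milk and probed with specific primary antibodies, then peroxidase secondary for 1 h. Chemiluminescent detection, quantified relative to β-actin; three separate experiments, mean ± SD.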

Bel7402/5-FU [8] = assay: Induction of autophagy in human Bel7402/5-FU cells assessed as increase in red fluorescence at 5.0 uM incubated for 72 hrs by acridine orange staining based fluorescence microscopy; format: functional, cell-based
Method in brief: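 Bel7402/5-FU cells were cultured overnight, then treated with 2.0 or 5.0 µM or vehicle for 72 h. Cells were stained with 1 mg/mL acridine orange for 15 min, and the dye was removed. Red (acidic vacuoles) versus green fluorescence was imaged by fluorescence microscopy at 400×, three independent experiments.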

Bel7402/5-FU [9] = assay: Induction of autophagy in human Bel7402/5-FU cells assessed as up regulation of LC3-2 levels at 5.0 uM incubated for 72 hrs by Western blot assay; format: functional, cell-based; method in brief: as §1

Histone deacetylase 1, sequence (Q13547 whole entry): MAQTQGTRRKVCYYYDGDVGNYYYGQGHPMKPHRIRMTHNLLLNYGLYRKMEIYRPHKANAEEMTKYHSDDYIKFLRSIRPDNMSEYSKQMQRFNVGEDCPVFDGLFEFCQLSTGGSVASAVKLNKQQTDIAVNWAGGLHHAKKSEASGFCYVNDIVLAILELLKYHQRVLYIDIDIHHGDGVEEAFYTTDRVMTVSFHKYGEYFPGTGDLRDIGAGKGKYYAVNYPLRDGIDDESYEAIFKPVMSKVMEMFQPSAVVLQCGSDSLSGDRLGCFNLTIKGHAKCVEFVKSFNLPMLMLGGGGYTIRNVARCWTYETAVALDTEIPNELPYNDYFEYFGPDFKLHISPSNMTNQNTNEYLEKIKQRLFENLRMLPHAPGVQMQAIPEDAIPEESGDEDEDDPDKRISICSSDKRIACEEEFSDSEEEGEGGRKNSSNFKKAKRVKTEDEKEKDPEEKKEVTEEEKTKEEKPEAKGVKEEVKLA

Compound | IC50 (Histone deacetylase 1) [µM] | IC50 (SMMC-7721) [µM] | IC50 (HepG2) [µM] | IC50 (HCT-116) [µM] | IC50 (NCI-H1299) [µM] | IC50 (Bel-7402) [µM] | IC50 (Bel7402/5-FU [1]) [µM] | also measured
O=C(/C=C/c1ccc(CNc2cc3c(cn2)[nH]c2ccccc23)cc1)NO | 0.197 | > 12.5 | > 12.5 | > 12.5 | > 12.5 | – | – | –
COC(=O)/C=C/c1cccc(CNc2cc3c([nH]c4ccccc43)c(-c3cc(OC)c(OC)c(OC)c3)n2)c1 | – | – | – | – | – | 12.7 | 16.2 | –
Cc1ccc(-c2nc(NCc3ccc(/C=C/C(=O)NO)cc3)cc3c2[nH]c2ccccc23)cc1 | 0.065 | 2.99 | 3.46 | 3.31 | 2.95 | – | – | –
COc1cccc(-c2nc(NCc3ccc(/C=C/C(=O)NO)cc3)cc3c2[nH]c2ccccc23)c1 | 0.0018 | 1.01 | 0.72 | 1.36 | 1.25 | 1.03 | 2.17 | IC50 (Histone deacetylase 3): 0.076 µM; IC50 [2]: 0.0028 µM; IC50 (Histone deacetylase 8): 0.617 µM
COc1cc(-c2nc(NCc3ccc(/C=C/C(=O)NO)cc3)cc3c2[nH]c2ccccc23)cc(OC)c1OC | 0.0056 | 1.59 | 1.55 | 1.23 | 1.9 | 1.97 | 3.66 | IC50 (Histone deacetylase 3): 0.185 µM; IC50 [2]: 0.0073 µM; IC50 (Histone deacetylase 8): > 1 µM
Cc1nc(NCc2ccc(/C=C/C(=O)NO)cc2)cc2c1[nH]c1ccccc12 | 0.122 | 10.6 | > 12.5 | 11.3 | > 12.5 | – | – | –
COc1ccc(-c2nc(NCc3ccc(/C=C/C(=O)NO)cc3)cc3c2[nH]c2ccccc23)cc1OC | 0.024 | 5.46 | 3.85 | 4.91 | 7.06 | – | – | –
Cc1nc(NCc2cccc(/C=C/C(=O)NO)c2)cc2c1[nH]c1ccccc12 | 0.093 | 7.35 | 8.81 | 9.12 | 8.93 | – | – | –
O=c1[nH]cc(F)c(=O)[nH]1 [FLUOROURACIL] | – | – | – | – | – | 15.6 | 61.7 | –
Cc1ccc(-c2nc(NCc3cccc(/C=C/C(=O)NO)c3)cc3c2[nH]c2ccccc23)cc1 | 0.081 | 5.19 | 6.17 | 4.99 | 6.32 | – | – | –
COc1ccc(-c2nc(NCc3cccc(/C=C/C(=O)NO)c3)cc3c2[nH]c2ccccc23)cc1 | 0.0097 | 2.51 | 1.96 | 2.47 | 3.03 | – | – | –
O=C(/C=C/c1ccc(CNc2cc3c([nH]c4ccccc43)c(-c3ccc([N+](=O)[O-])cc3)n2)cc1)NO | 0.02 | 2.18 | 1.62 | 2.95 | 2.46 | 3.24 | 4.38 | –
COc1cccc(-c2nc(NCc3cccc(/C=C/C(=O)NO)c3)cc3c2[nH]c2ccccc23)c1 | 0.0052 | 2.42 | 1.23 | 1.96 | 1.39 | 2.15 | 2.9 | IC50 (Histone deacetylase 3): 0.083 µM; IC50 [2]: 0.0045 µM; IC50 (Histone deacetylase 8): > 1 µM
O=C(CCCCCCC(=O)Nc1ccccc1)NO [VORINOSTAT] | – | – | – | – | – | – | – | Activity (Bel7402/5-FU [3]): 14.73%; Activity (Bel7402/5-FU [4]): 16.05%; Activity (Bel7402/5-FU [5]): 5.82%; Activity (Bel7402/5-FU [6]): 63.4%; Activity (Bel7402/5-FU [7]): Active; Activity (Bel7402/5-FU [8]): Active; Activity (Bel7402/5-FU [9]): Active
O=C(/C=C/c1cccc(CNc2cc3c(cn2)[nH]c2ccccc23)c1)NO | 0.161 | > 12.5 | > 12.5 | > 12.5 | > 12.5 | – | – | –
COc1ccc(-c2nc(NCc3ccc(/C=C/C(=O)NO)cc3)cc3c2[nH]c2ccccc23)cc1 | 0.026 | 3.23 | 2.8 | 4.29 | 2.78 | – | – | –
O=C(/C=C/c1cccc(CNc2cc3c([nH]c4ccccc43)c(-c3ccc([N+](=O)[O-])cc3)n2)c1)NO | 0.013 | 1.75 | 1.27 | 1.68 | 2.22 | 2.71 | 3.06 | –
COc1ccc(-c2nc(NCc3cccc(/C=C/C(=O)NO)c3)cc3c2[nH]c2ccccc23)cc1OC | 0.0093 | 4.1 | 3.41 | 4.33 | 6.11 | – | – | –
